Measurements gathered from unrelated publications.
Lines come from different studies, so protocols differ.
RET M918T: Proto-oncogene tyrosine-protein kinase receptor Ret (RET, Homo sapiens, UniProt P07949, M918T)
RET V804M: Proto-oncogene tyrosine-protein kinase receptor Ret (RET, Homo sapiens, UniProt P07949, V804M)
RET V804L: Proto-oncogene tyrosine-protein kinase receptor Ret (RET, Homo sapiens, UniProt P07949, V804L)
RET: Proto-oncogene tyrosine-protein kinase receptor Ret (RET, Homo sapiens, UniProt P07949)

SMILES | target | test | setting | remaining binding [%]
CN(C(=O)c1ccccc1)c1cc(N(C)c2ccc3c(c2)CCc2ccc(C(=O)NCCN4CCOCC4)cc2C3=O)ccc1F | RET M918T | cell-free assay, competition with immobilised ligand | 1 µM | 100
COc1cnc(Nc2cccc(S(N)(=O)=O)c2)nc1N1CCN(c2ccccc2)C(=O)C1 | RET V804M | binding, competition with immobilised ligand | 1 µM | 77
C[C@H]1CCN(c2nccc(-c3cnn4ncccc34)n2)C1 | RET V804M | binding | 1 µM | 84
O=C(NCCCN1CCOCC1)c1ccc(Nc2ncc(Cl)c(-c3ccc(Cl)s3)n2)cc1 | RET V804L | binding, competition with immobilised ligand | 1 µM | 13
CN(c1nccc(-c2cnn3ncccc23)n1)C1CC1 | RET | binding | 1 µM | 84
CCN1CCN(Cc2ccc(C(=O)Nc3ccc(C)c(Oc4ccc5c(c4)CC(=O)N5)c3)cc2C(F)(F)F)CC1 | RET M918T | binding, competition with immobilised ligand | 1 µM | 40
O=C(c1ccc(Nc2nccc(-c3cc4ccccc4s3)n2)cc1)N1CCC(N2CCCC2)CC1 | RET V804L | binding, competition with immobilised ligand | 1 µM | 80
CN(C)c1ncc(F)c(-c2cnn3ncccc23)n1 | RET V804M | binding | 1 µM | 100
Cc1nc(Cc2cccc(C(F)(F)F)c2)sc1-c1ccc(C(N)=O)nc1 | RET V804L | cell-free assay, competition with immobilised ligand | 1 µM | 86
N[C@H]1CCN(c2nccc(-c3cnn4ncccc34)n2)C1 | RET V804M | binding | 1 µM | 100
O=C(c1ccc(Nc2ncc(Cl)c(-c3ccc(Cl)s3)n2)cc1)N1CCC(N2CCCC2)CC1 | RET V804M | binding, competition with immobilised ligand | 1 µM | 12
CO[C@@H](C)c1c(Nc2ccc([C@H](N(C)C(=O)C3CCS(=O)(=O)CC3)C(F)(F)F)cc2)cnc2cc(Cl)nn12 | RET V804M | cell-free assay, competition with immobilised ligand | 1 µM | 94
F[C@@H]1CCN(c2nccc(-c3cnn4ncccc34)n2)C1 | RET M918T | binding | 1 µM | 100
O=C(N1CCS(=O)(=O)CC1)N1C[C@H](c2ccc(OC(F)(F)F)cc2)C[C@H](c2nc(C3CC3)no2)C1 | RET M918T | cell-free assay, competition with immobilised ligand | 1 µM | 92
C=CC(=O)N1CCC(C(=O)NCC(=O)N2CCN(c3nc(-c4cnc(N)nc4C(F)F)nc(N4CCOCC4)n3)CC2)CC1 | RET M918T | binding, competition with immobilised ligand | 1 µM | 97
O=C(Nc1c[nH]nc1C(=O)NC1CCNCC1)c1cc(F)cc(F)c1 | RET V804L | binding, competition with immobilised ligand | 1 µM | 100
COc1ncc2cc3ccccc3nc2c1C#N | RET | cell-free assay, competition with immobilised ligand | 5 µM | 96
N#CC1(c2ccccn2)CCN(Cc2cc(C(=O)N3CCCC3)c(=O)n3ccccc23)CC1 | RET M918T | cell-free assay, competition with immobilised ligand | 1 µM | 88
CN(C)c1nccc(-c2cnn3ncccc23)n1 | RET | binding | 1 µM | 91
FC(F)(F)c1ccc2c(c1)nc(-c1cccnc1)n2C1CC1 | RET V804L | cell-free assay, competition with immobilised ligand | 1 µM | 81
Nc1ncc2c(n1)-c1c([nH]c3ccc(C#CC4CC4)cc13)CCCC2 | RET V804L | binding, competition with immobilised ligand | 1 µM | 96
COc1ccnn2ncc(-c3ccnc(N(C)C)n3)c12 | RET V804L | binding | 1 µM | 100
CS(=O)(=O)N1CCCC(NC(=O)[C@H](CCC2CCCCC2)NC(=O)c2ccc(CNc3ncnc4c3nnn4-c3ccccc3)cc2)C1 (some centres unmarked) | RET M918T | cell-free assay, competition with immobilised ligand | 0.1 µM | 93
